Measured values reported in ChEMBL document CHEMBL1143428, “Extended-spectrum-beta-lactamase-producing Enterobacteriaceae strains in various types of private health care centers” (2007).
≈ marks a conversion by molar mass, not a printed value.

What was measured:
Assay type in all cases: functional
[1] = system: Proteus mirabilis; assay: Antimicrobial activity against Proteus mirabilis Pm4 expressing TEM-21 gene
Method in brief: (§1)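 Clinical isolates from private health care centers. β-Lactamase content was assigned by isoelectric focusing, PCR with blaTEM-, blaSHV- and blaCTX-M-specific primers, and sequencing. MICs (μg/ml) were reported for amoxicillin, cefoxitin, cefotaxime, ceftazidime, imipenem and ertapenem. Amoxicillin, cefotaxime and ceftazidime were also tested with clavulanic acid held at a fixed 2 μg/ml.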

[2] = system: Escherichia coli; assay: Antimicrobial activity against Escherichia coli Ec2-a containing pEc1-C plasmid expressing CTX-M-15 OXA-1 gene; method in brief: as §1
[3] = system: Klebsiella pneumoniae; assay: Antimicrobial activity against Klebsiella pneumoniae Kp3 expressing SHV-2a TEM-1 gene
Method in brief: (§2)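 β-Lactam MICs (μg/ml) measured against clinical Enterobacteriaceae isolates collected from private health care centers. Enzyme content of each isolate was assigned by isoelectric focusing, PCR with blaTEM/blaSHV/blaCTX-M primers and sequencing, with cloning to separate coexisting TEM or SHV genes. In combination tests, the β-lactamase inhibitor clavulanic acid was held at a fixed 2 μg/ml.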

[4] = system: Klebsiella pneumoniae; assay: Antimicrobial activity against Klebsiella pneumoniae Kp2 expressing TEM-15 gene; method in brief: as §2
[5] = system: Klebsiella aerogenes; assay: Antimicrobial activity against Enterobacter aerogenes Ea1 expressing TEM-24b gene; method in brief: as §1
[6] = system: Escherichia coli; assay: Antimicrobial activity against Escherichia coli Ec3 expressing CTX-M-15 TEM-1 OXA-1 gene; method in brief: as §2
[7] = system: Klebsiella aerogenes; assay: Antimicrobial activity against Enterobacter aerogenes Ea2 expressing TEM-3 gene; method in brief: as §1
[8] = system: Morganella morganii; assay: Antimicrobial activity against Morganella morganii expressing TEM-24b AmpC gene; method in brief: as §2
[9] = system: Escherichia coli; assay: Antimicrobial activity against Escherichia coli Ec7 expressing SHV-12 IRT-6 gene; method in brief: as §1
[10] = system: Escherichia coli; assay: Antimicrobial activity against Escherichia coli Ec6 expressing CTX-M-14 gene; method in brief: as §2
[11] = system: Klebsiella pneumoniae; assay: Antimicrobial activity against Klebsiella pneumoniae Kp5 expressing plasmid-mediated cephalosporinase ACC-1 and TEM-1; method in brief: as §2
[12] = system: Klebsiella aerogenes; assay: Antimicrobial activity against Enterobacter aerogenes Ea1 expressing TEM-24b AmpC +/- TEM-1 or TEM-2 gene; method in brief: as §2
[13] = system: Klebsiella oxytoca; assay: Antimicrobial activity against Klebsiella oxytoca expressing TEM-11 gene; method in brief: as §1
[14] = system: Klebsiella aerogenes; assay: Antimicrobial activity against Enterobacter aerogenes Ea2 expressing TEM-3 AmpC gene; method in brief: as §1
[15] = system: Escherichia coli; assay: Antimicrobial activity against Escherichia coli Ec2 containing pEc1-D plasmid expressing CTX-M-15 TEM-1 OXA-1gene; method in brief: as §2
[16] = system: Escherichia coli; assay: Antimicrobial activity against Escherichia coli Ec5 expressing CTX-M-2 TEM-1 gene; method in brief: as §2
[17] = system: Klebsiella pneumoniae; assay: Antimicrobial activity against Klebsiella pneumoniae Kp4 expressing SHV-12 SHV-1 and plasmid-mediated cephalosporinase CMY-4; method in brief: as §2
[18] = system: Klebsiella pneumoniae; assay: Antimicrobial activity against Klebsiella pneumoniae Kp2 expressing TEM-15 TEM-17 TEM-1 gene; method in brief: as §2
[19] = system: Escherichia coli; assay: Antimicrobial activity against Escherichia coli Ec10 expressing TEM-24b gene; method in brief: as §2
[20] = system: Klebsiella pneumoniae; assay: Antimicrobial activity against Klebsiella pneumoniae Kp1 expressing SHV-4 gene; method in brief: as §2
[21] = system: Escherichia coli; assay: Antimicrobial activity against Escherichia coli Ec2 containing pEc1-B plasmid expressing CTX-M-15 TEM-1 OXA-1 gene; method in brief: as §1
[22] = system: Escherichia coli; assay: Antimicrobial activity against Escherichia coli Ec8 expressing TEM-21 AmpC gene; method in brief: as §1
[23] = system: Escherichia coli; assay: Antimicrobial activity against Escherichia coli Ec1 containing pEc1-A plasmid expressing CTX-M-15 TEM-1 OXA-1 gene; method in brief: as §2
[24] = system: Enterobacter cloacae; assay: Antimicrobial activity against Enterobacter cloacae Ecl1 expressing TEM-24b AmpC TEM-1 gene; method in brief: as §2
[25] = system: Proteus mirabilis; assay: Antimicrobial activity against Proteus mirabilis Pm1-Pm3 expressing TEM-24b gene; method in brief: as §1
[26] = system: Escherichia coli; assay: Antimicrobial activity against Escherichia coli Ec4 expressing CTX-M-1 AmpC gene; method in brief: as §2
[27] = system: Escherichia coli; assay: Antimicrobial activity against Escherichia coli Ec9 expressing TEM-24b TEM-26 gene; method in brief: as §2

Compound | MIC [1] [µg/mL] | MIC [2] [µg/mL] | MIC [3] [µg/mL] | MIC [4] [µg/mL] | MIC [5] [µg/mL] | MIC [6] [µg/mL] | MIC [7] [µg/mL] | MIC [8] [µg/mL] | MIC [9] [µg/mL] | MIC [10] [µg/mL] | MIC [11] [µg/mL] | MIC [12] [µg/mL] | MIC [13] [µg/mL] | MIC [14] [µg/mL] | MIC [15] [µg/mL] | MIC [16] [µg/mL] | MIC [17] [µg/mL] | MIC [18] [µg/mL] | MIC [20] [µg/mL] | MIC [21] [µg/mL] | further results
C[C@@H](O)[C@H]1C(=O)N2C(C(=O)O)=C(S[C@@H]3CN[C@H](C(=O)Nc4cccc(C(=O)O)c4)C3)[C@H](C)[C@H]12 [ERTAPENEM] | 0.01 (≈ 0.021 µM) | 0.2 (≈ 0.421 µM) | 0.02 (≈ 0.0421 µM) | 0.02 (≈ 0.0421 µM) | 0.02 (≈ 0.0421 µM) | 0.1 (≈ 0.21 µM) | 0.02 (≈ 0.0421 µM) | 0.02 (≈ 0.0421 µM) | 0.2 (≈ 0.421 µM) | 0.02 (≈ 0.0421 µM) | 0.05 (≈ 0.105 µM) | 0.05 (≈ 0.105 µM) | 0.1 (≈ 0.21 µM) | 0.2 (≈ 0.421 µM) | 0.05 (≈ 0.105 µM) | 0.05 (≈ 0.105 µM) | 0.01 (≈ 0.021 µM) | 0.1 (≈ 0.21 µM) | 0.02 (≈ 0.0421 µM) | 0.1 (≈ 0.21 µM) | MIC [19]: 0.02 µg/mL (≈ 0.0421 µM); MIC [22]: 0.1 µg/mL (≈ 0.21 µM); MIC [23]: 0.05 µg/mL (≈ 0.105 µM); MIC [24]: 0.5 µg/mL (≈ 1.05 µM); MIC [25]: 0.01 µg/mL (≈ 0.021 µM); MIC [26]: 0.05 µg/mL (≈ 0.105 µM); MIC [27]: ≤ 0.01 µg/mL
C[C@@H](O)[C@H]1C(=O)N2C(C(=O)O)=C(SCCNC=N)C[C@H]12 [IMIPENEM ANHYDROUS] | 1 (≈ 3.34 µM) | 0.5 (≈ 1.67 µM) | 1 (≈ 3.34 µM) | 0.5 (≈ 1.67 µM) | 0.5 (≈ 1.67 µM) | 0.5 (≈ 1.67 µM) | 0.5 (≈ 1.67 µM) | 4 (≈ 13.4 µM) | 0.5 (≈ 1.67 µM) | 0.5 (≈ 1.67 µM) | 0.5 (≈ 1.67 µM) | 0.5 (≈ 1.67 µM) | 0.5 (≈ 1.67 µM) | 1 (≈ 3.34 µM) | 0.5 (≈ 1.67 µM) | 0.5 (≈ 1.67 µM) | 1 (≈ 3.34 µM) | 0.5 (≈ 1.67 µM) | 0.5 (≈ 1.67 µM) | 0.5 (≈ 1.67 µM) | MIC [22]: 0.5 µg/mL (≈ 1.67 µM); MIC [24]: 1 µg/mL (≈ 3.34 µM); MIC [25]: 1 µg/mL (≈ 3.34 µM); MIC [26]: 1 µg/mL (≈ 3.34 µM); MIC [27]: 0.5 µg/mL (≈ 1.67 µM)
CO/N=C(\C(=O)N[C@@H]1C(=O)N2C(C(=O)O)=C(COC(C)=O)CS[C@H]12)c1csc(N)n1 [CEFOTAXIME] | 2 (≈ 4.39 µM) | 256 (≈ 562 µM) | 2 (≈ 4.39 µM) | 8 (≈ 17.6 µM) | 1 (≈ 2.2 µM) | 512 (≈ 1120 µM) | 0.2 (≈ 0.439 µM) | 16 (≈ 35.1 µM) | 16 (≈ 35.1 µM) | 32 (≈ 70.3 µM) | 8 (≈ 17.6 µM) | 1 (≈ 2.2 µM) | 1 (≈ 2.2 µM) | 4 (≈ 8.78 µM) | 2 (≈ 4.39 µM) | 32 (≈ 70.3 µM) | 16 (≈ 35.1 µM) | 64 (≈ 141 µM) | 8 (≈ 17.6 µM) | 64 (≈ 141 µM) | MIC [19]: 2 µg/mL (≈ 4.39 µM); MIC [22]: 32 µg/mL (≈ 70.3 µM); MIC [23]: 256 µg/mL (≈ 562 µM); MIC [24]: 64 µg/mL (≈ 141 µM); MIC [25]: 0.5 µg/mL (≈ 1.1 µM); MIC [26]: 64 µg/mL (≈ 141 µM); MIC [27]: 1 µg/mL (≈ 2.2 µM)
CC(C)(O/N=C(\C(=O)N[C@@H]1C(=O)N2C(C(=O)[O-])=C(C[n+]3ccccc3)CS[C@H]12)c1csc(N)n1)C(=O)O [CEFTAZIDIME] | 1 (≈ 1.83 µM) | 256 (≈ 468 µM) | 256 (≈ 468 µM) | 32 (≈ 58.5 µM) | 128 (≈ 234 µM) | 256 (≈ 468 µM) | 16 (≈ 29.3 µM) | 128 (≈ 234 µM) | 128 (≈ 234 µM) | 4 (≈ 7.32 µM) | 64 (≈ 117 µM) | 256 (≈ 468 µM) | 128 (≈ 234 µM) | 16 (≈ 29.3 µM) | 1 (≈ 1.83 µM) | 1 (≈ 1.83 µM) | 4 (≈ 7.32 µM) | 512 (≈ 937 µM) | 128 (≈ 234 µM) | 16 (≈ 29.3 µM) | MIC [19]: 256 µg/mL (≈ 468 µM); MIC [22]: 64 µg/mL (≈ 117 µM); MIC [23]: 64 µg/mL (≈ 117 µM); MIC [24]: 512 µg/mL (≈ 937 µM); MIC [25]: 8 µg/mL (≈ 14.6 µM); MIC [26]: 8 µg/mL (≈ 14.6 µM); MIC [27]: 128 µg/mL (≈ 234 µM)
CO[C@@]1(NC(=O)Cc2cccs2)C(=O)N2C(C(=O)O)=C(COC(N)=O)CS[C@@H]21 [CEFOXITIN] | 4 (≈ 9.36 µM) | 8 (≈ 18.7 µM) | 4 (≈ 9.36 µM) | 4 (≈ 9.36 µM) | 8 (≈ 18.7 µM) | 32 (≈ 74.9 µM) | 32 (≈ 74.9 µM) | 128 (≈ 299 µM) | 64 (≈ 150 µM) | 4 (≈ 9.36 µM) | 8 (≈ 18.7 µM) | 512 (≈ 1200 µM) | 8 (≈ 18.7 µM) | 128 (≈ 299 µM) | 32 (≈ 74.9 µM) | 4 (≈ 9.36 µM) | 32 (≈ 74.9 µM) | 64 (≈ 150 µM) | 16 (≈ 37.4 µM) | 8 (≈ 18.7 µM) | MIC [19]: 8 µg/mL (≈ 18.7 µM); MIC [22]: 128 µg/mL (≈ 299 µM); MIC [23]: 4 µg/mL (≈ 9.36 µM); MIC [24]: 512 µg/mL (≈ 1200 µM); MIC [25]: 2 µg/mL (≈ 4.68 µM); MIC [26]: 64 µg/mL (≈ 150 µM); MIC [27]: 4 µg/mL (≈ 9.36 µM)
